{"data": "Assay results from different studies", "cell line": "HepG2", "read-out": "cell growth or viability", "note": "Each line is one published result; the experiments were not run side by side."}
{"Structure (SMILES)": "C=CCNC1=C2C[C@@H](C)C[C@H](OC)[C@H](O)[C@@H](C)/C=C(\\C)[C@H](OC(N)=O)[C@@H](OC)/C=C\\C=C(/C)C(=O)NC(=CC1=O)C2=O", "assay": "MTT", "IC50": "0.086 µM"}
{"Structure (SMILES)": "Cc1cc(=O)oc2ccc(-c3cc(-c4ccccc4)nc(N)n3)c(O)c12", "assay": "MTT", "conditions": "72 h", "IC50": "> 128 µg/mL"}
{"Structure (SMILES)": "COc1cccc2c1C(=O)c1c(O)c3c(c(O)c1C2=O)C[C@@](O)(C(=O)CO)C[C@@H]3O[C@H]1C[C@H](N)[C@H](O)[C@H](C)O1", "assay": "MTT", "conditions": "24 h", "IC50": "3.6 µM"}
{"Structure (SMILES)": "COc1cccc2c1C(=O)c1c(O)c3c(c(O)c1C2=O)C[C@@](O)(C(=O)CO)C[C@@H]3O[C@H]1C[C@H](N)[C@H](O)[C@H](C)O1", "assay": "SRB", "IC50": "0.37 µM"}
{"Structure (SMILES)": "Cc1ccc2c(Br)cc(Br)c(O)c2n1", "assay": "MTT", "conditions": "48 h", "IC50": "> 150 µM"}
{"Structure (SMILES)": "O=[N+]([O-])c1ccc(-c2nc3ccccc3n2Cc2ccccc2)cc1", "assay": "MTT", "IC50": "7.8 µM"}
{"Structure (SMILES)": "CCCCNC(=O)NNC(=O)c1ccc(Nc2nccc(-c3ccccn3)n2)cc1", "assay": "MTT", "conditions": "24 h", "IC50": "15.7 µM"}
{"Structure (SMILES)": "O=c1[nH]cc(F)c(=O)[nH]1", "assay": "WST-1", "conditions": "48 h", "IC50": "21.4 µM"}
{"Structure (SMILES)": "CC(C)(C)NC(=O)NNC(=O)c1ccc(Nc2nccc(-c3ccc(Cl)cc3)n2)cc1", "assay": "MTT", "IC50": "4.48 µM"}
{"Structure (SMILES)": "Nc1nc(-c2ccc(NC(=O)c3ccc(Cl)c(Cl)c3)cc2F)c[nH]1", "assay": "XTT", "conditions": "24 h", "IC50": "16.9 µM"}
{"Structure (SMILES)": "Oc1ncnc2cc(Nc3nc(-c4ccccc4)cs3)ccc12", "assay": "MTT", "IC50": "11.9 µM"}
{"Structure (SMILES)": "Cc1cc(=O)oc2ccc(-c3cc(-c4ccc(Cl)cc4)nc(N)n3)c(O)c12", "assay": "MTT", "conditions": "72 h", "IC50": "18.1 µg/mL"}
{"Structure (SMILES)": "COc1cc2ncnc(Nc3ccc(F)c(Cl)c3)c2cc1NC(=O)N/N=C/CN1CCCC1", "assay": "MTT", "conditions": "72 h", "IC50": "2.48 µM"}
{"Structure (SMILES)": "Cc1ccc2nc(-c3ccc(F)cc3)n(Cc3ccccc3)c2c1", "assay": "MTT", "IC50": "27.2 µM"}
{"Structure (SMILES)": "O=C(NCCc1ccccc1)NNC(=O)c1ccc(Nc2nccc(-c3cccnc3)n2)cc1", "assay": "MTT", "IC50": "5.48 µM"}
{"Structure (SMILES)": "COc1cc2ncnc(Nc3ccc(F)c(Cl)c3)c2cc1NC(=O)N/N=C/CN1CCOCC1", "assay": "MTT", "conditions": "72 h", "IC50": "4.42 µM"}
{"Structure (SMILES)": "CC1=CC(C)(C)N(Cc2ccccc2)c2ccc(O)cc21", "assay": "MTT", "conditions": "72 h", "IC50": "20 µM"}
{"Structure (SMILES)": "O=C(N/N=C/c1cccn1CCN1CCCC1)Nc1cc2c(Nc3ccc(F)c(Cl)c3)ncnc2cc1O[C@H]1CCOC1", "assay": "MTT", "conditions": "72 h", "IC50": "0.64 µM"}
{"Structure (SMILES)": "CN(C)c1ccc(-c2nc3ccccc3[nH]2)cc1", "assay": "MTT", "conditions": "48 h", "IC50": "37.5 µM"}
{"Structure (SMILES)": "CC(=O)O[C@H]1C(=O)[C@@]2(C)[C@H]([C@H](OC(=O)c3ccccc3)[C@]3(O)C[C@H](OC(=O)[C@H](O)[C@@H](NC(=O)c4ccccc4)c4ccccc4)C(C)=C1C3(C)C)[C@]1(OC(C)=O)CO[C@@H]1C[C@@H]2O", "IC50": "2 µg/mL"}
{"Structure (SMILES)": "COc1ccnc(-c2cc(OC)ccn2)c1", "assay": "MTT", "conditions": "48 h", "IC50": "> 50 µM"}
{"Structure (SMILES)": "CCN(CC)CCCn1cccc1/C=N/NC(=O)Nc1cc2c(Nc3ccc(F)c(Cl)c3)ncnc2cc1O[C@H]1CCOC1", "assay": "MTT", "conditions": "72 h", "IC50": "0.71 µM"}
{"Structure (SMILES)": "O=c1[nH]cc(F)c(=O)[nH]1", "assay": "MTT", "conditions": "48 h", "IC50": "32.8 µM"}
{"Structure (SMILES)": "CC1(C)[C@@H](O)CC[C@]2(C)[C@H]3C(=O)C=C4[C@@H]5C[C@@](C)(C(=O)O)CC[C@]5(C)CC[C@@]4(C)[C@]3(C)CC[C@@H]12", "assay": "MTT", "conditions": "48 h", "IC50": "> 100 µM"}
{"Structure (SMILES)": "COc1cc2ncnc(Nc3ccc(F)c(Cl)c3)c2cc1NC(=O)N/N=C/c1cccn1CCN1CCCCC1", "assay": "MTT", "conditions": "72 h", "IC50": "0.05 µM"}
{"Structure (SMILES)": "Nc1ncnc2c1ncn2[C@@H]1O[C@H](CO)[C@@H](O)[C@H]1O", "assay": "WST-1", "conditions": "48 h", "IC50": "55.1 µM"}
{"Structure (SMILES)": "Fc1cccc(Cl)c1-c1nc2ccccc2[nH]1", "assay": "MTT", "conditions": "48 h", "IC50": "> 100 µM"}
{"Structure (SMILES)": "Oc1ccc(-c2csc(Nc3ccc4c(O)ncnc4c3)n2)cc1", "assay": "MTT", "IC50": "14.2 µM"}
{"Structure (SMILES)": "COC(=O)CN=c1scc(-c2ccccc2)n1-c1ccccc1", "assay": "MTT", "conditions": "72 h", "IC50": "75.5 µM"}
{"Structure (SMILES)": "COc1cc2ncnc(Nc3ccc(F)c(Cl)c3)c2cc1NC(=O)N/N=C/c1cccn1CCCN1CCCC1", "assay": "MTT", "conditions": "72 h", "IC50": "0.06 µM"}
{"Structure (SMILES)": "CC1=C(O)C(=O)C=C2C1=CC=C1[C@@]2(C)CC[C@@]2(C)[C@@H]3C[C@](C)(C(=O)OCCCOc4ccccc4)CC[C@]3(C)CC[C@]12C", "assay": "MTT", "conditions": "48 h", "IC50": "3.04 µM"}
{"Structure (SMILES)": "CCN(CC)C/C=N/NC(=O)Nc1cc2c(Nc3ccc(F)c(Cl)c3)ncnc2cc1O[C@H]1CCOC1", "assay": "MTT", "conditions": "72 h", "IC50": "2.38 µM"}
{"Structure (SMILES)": "COc1ccc(-c2nc3ccccc3[nH]2)cc1O", "assay": "MTT", "conditions": "48 h", "IC50": "64.2 µM"}
{"Structure (SMILES)": "CC1=C(O)C(=O)C=C2C1=CC=C1[C@@]2(C)CC[C@@]2(C)[C@@H]3C[C@](C)(C(=O)OCCCO)CC[C@]3(C)CC[C@]12C", "assay": "MTT", "conditions": "48 h", "IC50": "0.75 µM"}
{"Structure (SMILES)": "Cc1ccc2nc(-c3cc(Br)ccc3O)[nH]c2c1", "assay": "MTT", "conditions": "48 h", "IC50": "8.93 µM"}
{"Structure (SMILES)": "CC1=C(O)C(=O)C=C2C1=CC=C1[C@@]2(C)CC[C@@]2(C)[C@@H]3C[C@](C)(C(=O)OCCCCCCCCO)CC[C@]3(C)CC[C@]12C", "assay": "MTT", "conditions": "48 h", "IC50": "3.3 µM"}
{"Structure (SMILES)": "O=[N+]([O-])c1cccc(-c2nc3ccccc3[nH]2)c1", "assay": "MTT", "conditions": "48 h", "IC50": "39 µM"}
{"Structure (SMILES)": "COc1cc2ncnc(Nc3ccc(F)c(Cl)c3)c2cc1NC(=O)N/N=C/c1cccn1CCCN1CCN(C)CC1", "assay": "MTT", "conditions": "72 h", "IC50": "0.08 µM"}
{"Structure (SMILES)": "Cc1ccc2nc(-c3c(F)cccc3Cl)[nH]c2c1", "assay": "MTT", "conditions": "48 h", "IC50": "> 100 µM"}
{"Structure (SMILES)": "C[C@H]1[C@@H](O)O[C@@H]2O[C@@]3(C)CC[C@H]4[C@H](C)CC[C@@H]1[C@@]24OO3", "assay": "CCK-8", "conditions": "48 h", "IC50": "> 50 µM"}
